Measurements as given in publication PMC6420784 (Clinical lung cancer, 2018).
Several values for one entry are separate records, joined by “and”; a condition that tells them apart may be missing. Identical values can stand only once. Marks after values point to notes of the source that are not given here. Each block holds one compound with its values, some of them ahead of it.

Key:
[1] = tested on: previously treated KRAS-mutated advanced NSCLC; conditions: single-agent trametinib 2.0 mg q.d., 10 of 86 patients; cited from earlier work
[2] = tested on: patients with KRAS-mutated metastatic NSCLC; assay: Phase Ib safety: adverse events, dose-limiting toxicities, MTD; format: in vivo, human; conditions: for patients with AEs leading to dose interruptions or dose modifications: all dose levels, of the named drug
Method in brief: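 Two 3 + 3 escalations. First, JAK/TBK1 inhibitor 100–200 mg q.d. or b.i.d. with MEK1/2 inhibitor 1.0 mg q.d. (level −1: 100 mg with 0.5 mg). Then MEK inhibitor 1.5 and 2.0 mg q.d. at the other drug's MTD. DLTs scored over the first 28-day cycle. MTD was the level below that with ≥2 DLTs. AEs recorded from first dose to 30 days post-dose, coded by MedDRA 19.1 and graded by CTCAE 4.03.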

[3] = tested on: myelofibrosis patients; conditions: once daily (q.d.), previously established; cited from earlier work
[4] = Plasma pharmacokinetics of momelotinib and M-21; format: in vivo, human; conditions: for Cmax and AUCtau with b.i.d. dosing: across 100 mg and 150 mg dose levels (dose levels 2B, 3, and I); for dose proportionality of Cmax and AUCtau: day 15 of cycle 1, between dose level 1 (100 mg q.d.) and dose level 2A (200 mg q.d.); for Cmax / Tmax / half-life: human, oral; for Cmax: mean (%CV); for Cmax / Tmax / half-life / AUCtau, mean (%CV): momelotinib in plasma; for Tmax: median (Q1, Q3); for half-life: t1/2, median (Q1, Q3)
[5] = tested on: KRAS-mutated metastatic NSCLC; assay: Phase Ib efficacy: tumor response per RECIST, PFS, OS; format: in vivo, human; conditions: all 21 patients, n = 10
Method in brief: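 Open-label, nonrandomized phase Ib in platinum-treated, refractory KRAS-mutated metastatic NSCLC (ECOG 0–1, measurable disease). Patients dosed until progression, unacceptable toxicity, consent withdrawal or refusal. CT at baseline and every 8 weeks, scored by RECIST 1.1. DCR at week 8 (CR+PR+SD) and ORR (CR+PR) given per dose level with Clopper–Pearson 90% CIs. PFS and OS by Kaplan–Meier. All enrolled patients analysed.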

[6] = plasma, day 15 of cycle 1, M1: momelotinib 100 mg q.d. with trametinib 1.0 mg q.d.
[7] = plasma, day 15 of cycle 1, M2A: momelotinib 200 mg q.d. with trametinib 1.0 mg q.d.
[8] = plasma, day 15 of cycle 1, M2B: momelotinib 100 mg b.i.d. with trametinib 1.0 mg q.d.
[9] = plasma, day 15 of cycle 1, M3: momelotinib 150 mg b.i.d. with trametinib 1.0 mg q.d.
[10] = plasma, day 15 of cycle 1, TI: momelotinib 150 mg b.i.d. with trametinib 1.5 mg q.d.

Structure (SMILES): CC(=O)Nc1cccc(-n2c(=O)n(C3CC3)c(=O)c3c(Nc4ccc(I)cc4F)n(C)c(=O)c(C)c32)c1 [trametinib]
- PR [1]: 11.6%
- patients with AEs leading to dose interruptions or dose modifications [2]: 52.4%
- maximum tolerated dose (MTD) of trametinib ([2]; q.d., in combination with momelotinib 150 mg b.i.d. (dose level M3)): 1.0 mg and 1 mg

Structure (SMILES): N#CCNC(=O)c1ccc(-c2ccnc(Nc3ccc(N4CCOCC4)cc3)n2)cc1 [Momelotinib, momelotinib]
- MTD of momelotinib as a single agent [3]: 200 mg
- Cmax and AUCtau with b.i.d. dosing [4]: similar
- dose proportionality of Cmax and AUCtau [4]: more than dose-proportional increases
- maximum momelotinib plasma concentrations ([4]; discussion summary): approximately 300 ng/mL
- maximum momelotinib plasma concentrations ([4]; equal to approximately 300 ng/mL): 0.72 µmol/L
- Cmax [4, 6]: 136 ng/mL
- Cmax [4, 7]: 572 ng/mL
- Cmax [4, 8]: 318 ng/mL
- Cmax [4, 9]: 290 ng/mL
- Cmax [4, 10]: 359 ng/mL
- Tmax [4, 6]: 1.9 h
- Tmax [4, 7]: 2 h
- Tmax [4, 8]: 0.9 h
- Tmax [4, 9]: 1.1 h
- half-life [4, 6]: 414 min
- half-life [4, 7]: 522 min
- half-life [4, 8]: 498 min
- half-life [4, 9]: 366 min
- AUCtau, mean (%CV) ([4]; day 15 of cycle 1, M1: momelotinib 100 mg q.d. with trametinib 1.0 mg q.d.): 774.3 (47.1) ng/mL/h
- AUCtau, mean (%CV) ([4]; day 15 of cycle 1, M2A: momelotinib 200 mg q.d. with trametinib 1.0 mg q.d.): 3901.9 (48.2) ng/mL/h
- AUCtau, mean (%CV) ([4]; day 15 of cycle 1, M2B: momelotinib 100 mg b.i.d. with trametinib 1.0 mg q.d.): 2568.3 (53.0) ng/mL/h
- AUCtau, mean (%CV) ([4]; day 15 of cycle 1, M3: momelotinib 150 mg b.i.d. with trametinib 1.0 mg q.d.): 2214.1 (71.5) ng/mL/h
- AUCtau, mean (%CV) ([4]; day 15 of cycle 1, TI: momelotinib 150 mg b.i.d. with trametinib 1.5 mg q.d.): 1871.1 (8.2) ng/mL/h
- patients who discontinued because of AEs ([2]; all 21 patients, n = 9): 42.9%
- patients with AEs leading to dose interruptions or dose modifications [2]: 47.6%
- maximum tolerated dose (MTD) of momelotinib ([2]; b.i.d., in combination with trametinib 1.0 mg q.d. (dose level M3)): 150 mg
- patients who discontinued because of PD [5]: 47.6%

- Cmax and AUCtau with b.i.d. dosing [4]: similar
- dose proportionality of Cmax and AUCtau [4]: more than dose-proportional increases
- M-21/Momelotinib Ratio, AUCtau, mean (%CV) [4, 6]: 2.6 (44.6)
- M-21/Momelotinib Ratio, Cmax, mean (%CV) [4, 6]: 2.2 (52.0)
- M-21/Momelotinib Ratio, AUCtau, mean (%CV) [4, 7]: 1.7 (52.8)
- M-21/Momelotinib Ratio, Cmax, mean (%CV) [4, 7]: 1.2 (47.2)
- M-21/Momelotinib Ratio, Cmax, mean (%CV) [4, 8]: 1.7 (38.3)
- M-21/Momelotinib Ratio, AUCtau, mean ([4]; plasma, day 15 of cycle 1, M2B: momelotinib 100 mg b.i.d. with trametinib 1.0 mg q.d., n = 1): 2.7^c
- M-21/Momelotinib Ratio, AUCtau, mean (%CV) [4, 9]: 1.3 (40.3)
- M-21/Momelotinib Ratio, Cmax, mean (%CV) [4, 9]: 1.3 (25.8)
- M-21/Momelotinib Ratio, AUCtau, mean (%CV) [4, 10]: 1.4 (20.6)
- M-21/Momelotinib Ratio, Cmax, mean (%CV) [4, 10]: 1.1 (13.7)
Structure (SMILES): N#CCNC(=O)c1ccc(-c2ccnc(Nc3ccc(N4CCOCC4=O)cc3)n2)cc1 [M-21]
